Published values from different studies.
Each line is one published result; the experiments were not run side by side.
Target: Muscarinic acetylcholine receptor M2 (CHRM2, Homo sapiens, UniProt P08172)
One construct used (P08172 1-466): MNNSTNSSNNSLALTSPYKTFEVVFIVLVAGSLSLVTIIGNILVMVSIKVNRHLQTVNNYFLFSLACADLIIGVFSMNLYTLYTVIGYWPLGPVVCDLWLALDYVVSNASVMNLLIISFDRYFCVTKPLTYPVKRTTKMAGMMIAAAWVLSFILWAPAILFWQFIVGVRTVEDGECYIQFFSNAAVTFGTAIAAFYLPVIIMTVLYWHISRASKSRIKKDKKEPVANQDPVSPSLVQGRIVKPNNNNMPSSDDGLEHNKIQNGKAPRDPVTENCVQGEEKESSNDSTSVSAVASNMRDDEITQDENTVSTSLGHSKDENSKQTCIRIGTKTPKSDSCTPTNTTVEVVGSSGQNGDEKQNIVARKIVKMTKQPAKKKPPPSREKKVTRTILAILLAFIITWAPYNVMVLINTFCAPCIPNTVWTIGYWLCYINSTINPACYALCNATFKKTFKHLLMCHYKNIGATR

| Structure (SMILES) | test | measurement | result |
| --- | --- | --- | --- |
| CCn1c(-c2nc3ccc(C(=O)N4CCCC(N)C4)cc3n2C)cc2ccccc21 (centres unmarked) | calcium signal, antagonist, fluorescence | IC50 | > 15.8 µM |
| Cc1cc(Oc2nccc3occc23)ccc1-c1c(C)c(=O)[nH]c(=O)n1C1CC1 | ligand displacement, radioligand | Ki | 7.7 µM |
| CCOCc1nc(O)c(-c2nnc(Cc3ccc(Cl)cn3)o2)c(O)c1-c1c(OC)cccc1OC | ligand displacement, radioligand | IC50 | > 30 µM |
| CCn1c(-c2nc3cc(C(=O)N4CCC[C@@H](N)C4)cc(OC)c3n2C)cc2cccnc21 | calcium signal, agonist | EC50 | > 15.8 µM |
| CCCCN1CCC(COC(=O)c2ccc(N)c(OCF)c2)CC1 | cell-free assay, radioligand | Ki | > 10 µM |
| COc1ccnc(Oc2ccc(-c3c(C)c(=O)[nH]c(=O)n3C)c(C)c2)c1C(F)(F)F | ligand displacement, radioligand | Ki | 6.9 µM |
| CC[C@@H]1SC2(CCN(C)CC2)NC1=O | calcium signal, agonist | EC50 | > 50 µM |
| CCN(C(=O)C1CCN(S(=O)(=O)c2ccc3[nH]ncc3c2)CC1)[C@H](C)c1ccccc1 | calcium signal, agonist | EC50 | > 30 µM |
